Screening data deposited in PubChem BioAssay by several laboratories.
An excerpt weighted towards active compounds, which were near 3.8% of everything screened.
V-ATPase pH: yeast V-ATPase proton transport regulation by pHLuorin | S. cerevisiae, pHLuorin cytosolic pH fluorescence | response, % at 10 µM | 350,000 compounds, 0.37% hits | AID 504577; in the data active = response mostly above about 7.3%, no sharp cut-off; inactive = mostly below about 5.4%; note: actives read high
MPTP inh: permeability transition pore inhibition. isolated mouse mitochondria, Ca2+ swelling absorbance, 30 min. inhibition, % at 10 µM. 360,000 compounds, 1.4% hits;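 active = inhibition of 50% or more, scaled per plate between neutral and stimulator controls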
B2AR ag: activates human beta-2 adrenergic receptor causing internalization | AID 504454 | P07550 | response, % (test concentration not listed) | Am2.2-beta2AR cells, FAP receptor internalization, flow cytometry | 340,000 compounds, 0.43% hits;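 active = response above a set limit, near 3 SD of response in nonfluorescent compounds, cut at about 42% in these data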
Target sequence (P07550 whole entry, looked up): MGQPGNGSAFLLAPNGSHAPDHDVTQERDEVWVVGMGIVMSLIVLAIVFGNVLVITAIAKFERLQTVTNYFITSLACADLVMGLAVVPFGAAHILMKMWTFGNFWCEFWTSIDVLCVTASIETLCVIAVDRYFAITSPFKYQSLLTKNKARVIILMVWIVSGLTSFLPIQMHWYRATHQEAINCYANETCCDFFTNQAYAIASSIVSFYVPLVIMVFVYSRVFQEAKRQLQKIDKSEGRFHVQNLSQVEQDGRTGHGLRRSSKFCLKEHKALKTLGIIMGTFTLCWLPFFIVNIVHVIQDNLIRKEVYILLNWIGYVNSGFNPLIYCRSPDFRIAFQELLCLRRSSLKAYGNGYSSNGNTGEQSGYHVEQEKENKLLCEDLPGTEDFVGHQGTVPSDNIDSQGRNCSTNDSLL
T cell modulator: modulates CD8 T cell binding to vesicles; 2C CD8+ T cell-vesicle binding, flow cytometry; stronger effect = lower value; response (vesicle binding), % at 7 µM; 330,000 compounds, 0.068% hits;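 active = response, share of CD8 T cells binding vesicles, and their 90th percentile fluorescence all below set limits, cut at about 80% in these data, passing the limit was not always enough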;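 note: values below 100% mean blocked vesicle binding to the CD8+ T cells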
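Assay system – 2C mouse CD8+ T cells · Also added – QL9-loaded Drosophila micro-vesicles · Timing – Cell–vesicle co-incubation 1.5 h at 37 °C, staining 20 min on ice · Signal – flow cytometry of vesicle-bound cells · Measure – percent CD8+ FL2 mean versus row control · Controls – Peptide-free naked vesicles (low) and QL9 vesicles with 0.7% DMSO vehicle (high)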
rCAG binder-1: r(CAG) repeat RNA binding; TO-PRO-1 dye displacement fluorescence; inhibition, % at 3 µM; 370,000 compounds, 1.3% hits;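 active = inhibition above the plate cutoff, the mean of all test compounds on that plate plus 3 SD, cut at about 35% in these data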;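 note: higher means more dye released from RNA so lower well fluorescence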
Granule exo inh: blocks lytic granule exocytosis; 360,000 compounds, 0.66% hits; inhibition, % at 10 µM; TALL-104 LAMP-1 surface exposure, flow cytometry; cells stimulated with thapsigargin and PMA; AID 651702;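 active = inhibition above about 55%, limit read from the data; inconclusive = no clear call, values can overlap the other calls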
rCAG bind conf: r(CAG) RNA repeat binding, confirmation; 4,300 compounds, 70% hits; TO-PRO-1 dye displacement fluorescence; AID 652065; shares compounds with rCAG binder-1; inhibition, % at 3 µM;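 active = inhibition above a per-plate cutoff, the mean inhibition of sample wells plus 3 SD, cut at about 35% in these data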;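 note: loss of TO-PRO-1 fluorescence as compound displaces dye from 1x1 AA loop RNA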
DNA CAG counter: DNA CAG dye complex inhibition counter-screen; shares compounds with rCAG binder-1; d(CAG) DNA oligo TO-PRO-1 dye displacement, fluorescence; inhibition, % at 3 µM; 4,300 compounds, 94% hits;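 active = inhibition above its plate's cutoff, the mean test-well inhibition plus 3 SD, cut at about 4.8% in these data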;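 note: hits displace the dye from DNA and so lower well fluorescence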
dCAG dye DR: counter-screen for rCAG binders: inhibitors of DNA CAG TO-PRO-1 complex; shares compounds with rCAG binder-1; DNA CAG/GTC duplex TO-PRO-1 dye displacement fluorescence; IC50, µM; 250 compounds, 20% hits; AID 686960; in the data active = IC50 below about 10 µM
dCAG DNA bind: inhibits DNA CAG/GTC TO-PRO-1 complex, rCAG binder counter-screen; AID 720649; d(CAG) DNA duplex TO-PRO-1 dye displacement, fluorescence; shares compounds with rCAG binder-1; 30 compounds, 80% hits; IC50, µM
rCAG binder-2: r(CAG) repeat RNA binding, TO-PRO-1 displacement | IC50, µM | AID 720651 | shares compounds with rCAG binder-1 | 30 compounds, 100% hits | r(CAG) RNA TO-PRO-1 dye displacement, fluorescence
Each line names hits and unclear results; the compound was inactive in the other large screens (follow-up assays come after a bar, where shown). Unless noted, the rule behind the calls is not given here.

CCCOc1ccc(C2C3=C(Nc4nc(N)[nH]c(=O)c42)c2ccccc2C3=O)cc1 (stereo not drawn)	rCAG binder-1 70.8 | rCAG bind conf 57.2 | DNA CAG counter 37.1
Cc1ccc(/C=N/NC(=O)CSc2nc3ccccc3n2Cc2ccc(Cl)cc2)o1	none
Cc1cccc(CN2[C@@H](C)[C@H](c3ccccc3)Oc3cc(Br)ccc3S2(=O)=O)c1	none (no result: V-ATPase pH, MPTP inh, B2AR ag, T cell modulator, Granule exo inh)
CC[C@@H](CCCCCCCn1ccc2ccccc21)CCC(=O)N(c1ccccc1)c1ccccc1	none (no result: V-ATPase pH, MPTP inh, B2AR ag, T cell modulator, Granule exo inh)
O=C(O)c1ccn2c(C(=O)c3ccc(Cl)cc3)c(-c3ccccc3)cc2c1	rCAG binder-1 68 | rCAG bind conf 64 | DNA CAG counter 23 | dCAG dye DR inactive
COc1ccccc1/C=C/C=c1\sc2nc(=O)c(Cc3ccccc3)nn2c1=O	rCAG binder-1 40.4 | rCAG bind conf 49.9 | DNA CAG counter 21.5
COc1cc2c(cc1OC)C(c1ccccc1)N(C(=O)c1ccco1)CC2 (stereo not drawn)	none
CC(C)C[C@H]1COc2cccc(F)c2S(=O)(=O)N1	none (no result: V-ATPase pH, MPTP inh, B2AR ag, T cell modulator, Granule exo inh)
C=CCN1C(=O)[C@@H](CC(=O)NCc2ccccc2)[C@]2(C(=O)OC)CCCCC=C12	none (no result: V-ATPase pH, MPTP inh, B2AR ag, T cell modulator, Granule exo inh)
CC(=O)C1=C(O)C2(C)c3c(O)c(C)c(O)c(C(C)=O)c3OC2CC1=O (stereo not drawn)	rCAG binder-1 76 (no result: B2AR ag, T cell modulator) | rCAG bind conf 52 | DNA CAG counter 18
Cc1ccc(-n2nc(C)c3c2NC2=C(C(=O)CC(C)(C)C2)C3c2ccccc2OCC(=O)O)cc1 (stereo not drawn)	rCAG binder-1 37 | rCAG bind conf 41 | DNA CAG counter 9.4
Fc1ccc(Cn2ccc3ccc(-c4ccc5ccn(Cc6ccc(F)cc6F)c5c4)cc32)c(F)c1	none (no result: V-ATPase pH, MPTP inh, B2AR ag, T cell modulator, Granule exo inh)
CCOC1=CC2=C(C(=O)C(Cl)=CC2=O)[C@@H]2CN(S(=O)(=O)c3ccc(C)cc3)[C@@H](c3ccccc3)[C@H]12	rCAG binder-1 73, Granule exo inh 98 (no result: V-ATPase pH, B2AR ag, T cell modulator) | rCAG bind conf 57 | DNA CAG counter 21
Cc1ccc(-n2c(SC/C=C/c3ccccc3)nnc2-c2ccco2)cc1	none (no result: V-ATPase pH, MPTP inh, B2AR ag, T cell modulator, Granule exo inh)
Cc1ccc(C)c(N2C(=N)S/C(=C\c3ccc(-c4ccccc4C(=O)O)o3)C2=O)c1	rCAG binder-1 45 | rCAG bind conf 39 | DNA CAG counter 10
CCOc1cc([N+](=O)[O-])cc(/C=C2/NC(=O)N(Cc3ccccc3F)C2=O)c1O	rCAG binder-1 46 | rCAG bind conf 47 | DNA CAG counter 14
CCCCc1c(O)nc(SCC(=O)Nc2cccc3ccccc23)n(-c2ccccc2OC)c1=O	rCAG binder-1 35 | rCAG bind conf inactive | DNA CAG counter 7.8
O=S1(=O)CC2c3ccc(F)cc3CN2CN1Cc1ccccc1 (stereo not drawn)	none (no result: V-ATPase pH, MPTP inh, B2AR ag, T cell modulator, Granule exo inh)
NC(=O)c1sc(-c2ccsc2)cc1NS(=O)(=O)c1ccc(C(F)(F)F)cc1	rCAG binder-1 55.6 | rCAG bind conf 77.1 | DNA CAG counter 29.6 | dCAG dye DR 7.04 | dCAG DNA bind 4.43 | rCAG binder-2 1.49
CCOc1ccc(S(=O)(=O)N(C(=O)c2ccco2)c2cc3sc(=O)oc3c3ccccc23)cc1	rCAG binder-1 78 | rCAG bind conf 48 | DNA CAG counter 26
CCCC(=O)N1CCC[C@]2(CC[C@H](CCC#N)O2)C1	none (no result: V-ATPase pH, MPTP inh, B2AR ag, T cell modulator, Granule exo inh)
COCCCN(C(=O)Nc1ccc(C)c(C)c1)C(C)c1ccccn1 (stereo not drawn)	none
CCn1c2ccccc2c2cc(NC(=O)c3ccccc3-c3ccccc3C(=O)O)ccc21	rCAG binder-1 75 | rCAG bind conf 65 | DNA CAG counter 26
O=C(c1ccc2c(=O)n(Cc3ccc(Cl)cc3)c(=S)[nH]c2c1)N1CCCC1	none
CC1(C(=O)NS(=O)(=O)c2ccc3ccccc3c2)CCN1C(=O)Cc1ccc(Cl)cc1Cl (stereo not drawn)	rCAG binder-1 51.6 (no result: V-ATPase pH, B2AR ag, T cell modulator) | rCAG bind conf 54.1 | DNA CAG counter 18.0
O=C(O)c1cc(-c2ccc(/C=N/Nc3ccc(Cl)cc3)o2)ccc1Cl	rCAG binder-1 67 | rCAG bind conf 67 | DNA CAG counter 28
O=C(O)CCn1cc(C2CC(c3ccccc3)=NN2c2ccccc2)c(-c2ccccc2)n1 (stereo not drawn)	rCAG binder-1 55 | rCAG bind conf 62 | DNA CAG counter 22
COC(=O)C1=C(C)N(Cc2ccc(C(F)(F)F)cc2)C(=NCc2ccccc2C(F)(F)F)NC1c1ccccc1C(F)(F)F (stereo not drawn)	none (no result: V-ATPase pH, MPTP inh, B2AR ag, T cell modulator, Granule exo inh)
Cc1[nH]c2ccccc2c1/C=N/NC(=O)c1cccc(S(=O)(=O)Nc2cccc(C(F)(F)F)c2)c1	rCAG binder-1 65 | rCAG bind conf 68 | DNA CAG counter 27
O=C(O)CCCN1C(=O)/C(=C/c2cn(-c3ccccc3)nc2-c2cccs2)SC1=S	rCAG binder-1 64 (no result: T cell modulator) | rCAG bind conf 82 | DNA CAG counter 44
Cc1ccc(-n2c(O)c(C=Nc3ccccc3-c3n[nH]c(=S)[nH]c3=O)c3ccccc3c2=O)c(C)c1	rCAG binder-1 72 | rCAG bind conf 88 | DNA CAG counter 57
COC(=O)[C@]12C[C@H](CC(=O)N3CCN(C(=O)c4ccco4)CC3)C(=O)N(Cc3ccco3)C1=C[C@H](C(C)(C)C)O[C@@H]2C	none (no result: V-ATPase pH, MPTP inh, B2AR ag, T cell modulator, Granule exo inh)
CC1=NN(c2ccc(C(=O)O)cc2)C(=O)/C1=C\c1ccc(OC(=O)c2cccs2)cc1	rCAG binder-1 45 | rCAG bind conf 52 | DNA CAG counter 18
O=C(O)CC(=O)Nc1cc(Cl)ccc1O	none
COc1ccc2c(c1)[C@@]1(NCCc3c1[nH]c1ccc(OC)cc31)C(=O)N2C	none (no result: V-ATPase pH, MPTP inh, B2AR ag, T cell modulator, Granule exo inh)
CN1CC=C(c2ccc(C(F)(F)F)cc2)N(c2ccc(Br)cc2)C1=O	none (no result: V-ATPase pH, MPTP inh, B2AR ag, T cell modulator, Granule exo inh)
CN1CCC(NC(=O)Nc2cccc(C(F)(F)F)c2)CC1	none
COC(=O)c1cc2c(c3c4ccccc4n(S(=O)(=O)c4ccc(C)cc4)c13)C(=O)N(CC(C)C)C2	none (no result: V-ATPase pH, MPTP inh, B2AR ag, T cell modulator, Granule exo inh)
Cc1ccc(NC(=O)CN2C(=O)S/C(=C\c3cc(C)n(-c4cccc(C(=O)O)c4)c3C)C2=O)cc1	rCAG binder-1 72 | rCAG bind conf 71 | DNA CAG counter 32 | dCAG dye DR inactive
